In ChEMBL document CHEMBL2086363, “Lipophilic Isosteres of a π-π Stacking Interaction: New Inhibitors of the Bcl-2-Bak Protein-Protein Interaction” (ACS Med Chem Lett, 2012):

Columns and labels:
[1] = biological target: Apoptosis regulator Bcl-2/Bcl-2 homologous antagonist/killer (Homo sapiens, UniProt P10415); assay: Inhibition of Bcl2-BAK interaction after 1 hr by surface plasmon resonance assay; format: protein assay
Method in brief: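 SPR measurement of Bcl-2–Bak binding inhibition. Each value is the average of at least two measurements, with duplicate EC50 values generated in each assay.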

MCL1-BAK1 complex = MCL1-BAK1 complex (Homo sapiens, UniProt Q07820); assay: Inhibition of Mcl1-BAK interaction; format: protein-complex assay
Bcl-xL/BAK = Bcl-xL/BAK (Homo sapiens, UniProt Q07817); assay: Inhibition of Bcl-XL-BAK interaction; format: protein assay
[2] = Volume of distribution at steady state in Sprague-Dawley rat at 1 mg/kg, iv and 10 mg/kg, po; format: ADME, organism-based; settings: in vivo, read-out: Vdss
[3] = Clearance in Sprague-Dawley rat at 1 mg/kg, iv and 10 mg/kg, po; format: ADME, organism-based; settings: in vivo
[4] = Half life in Sprague-Dawley rat at 1 mg/kg, iv and 10 mg/kg, po; format: ADME, organism-based; settings: in vivo
[5] = Oral bioavailability in Sprague-Dawley rat at 10 mg/kg; format: ADME, organism-based; settings: in vivo
[6] = Selectivity ratio of EC50 for Bcl-XL-BAK interaction to EC50 for Bcl2-BAK interaction

Chain of Apoptosis regulator Bcl-2/Bcl-2 homologous antagonist/killer (P10415 whole entry): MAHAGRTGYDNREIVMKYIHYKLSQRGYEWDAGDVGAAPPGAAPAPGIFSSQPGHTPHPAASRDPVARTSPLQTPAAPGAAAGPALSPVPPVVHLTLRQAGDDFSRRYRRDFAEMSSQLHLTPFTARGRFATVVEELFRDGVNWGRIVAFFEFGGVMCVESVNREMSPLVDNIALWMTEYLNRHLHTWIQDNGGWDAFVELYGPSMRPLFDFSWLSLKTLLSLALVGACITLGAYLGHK
Chain of Apoptosis regulator Bcl-2/Bcl-2 homologous antagonist/killer (Q16611 whole entry, further chain): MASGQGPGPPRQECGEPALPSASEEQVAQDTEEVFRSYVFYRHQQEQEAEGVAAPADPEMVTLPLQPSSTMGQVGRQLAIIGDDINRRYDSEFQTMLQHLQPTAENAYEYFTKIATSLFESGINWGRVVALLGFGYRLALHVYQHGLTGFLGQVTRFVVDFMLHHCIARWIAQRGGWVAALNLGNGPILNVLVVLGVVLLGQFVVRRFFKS
Chain of MCL1-BAK1 complex (Q07820 whole entry): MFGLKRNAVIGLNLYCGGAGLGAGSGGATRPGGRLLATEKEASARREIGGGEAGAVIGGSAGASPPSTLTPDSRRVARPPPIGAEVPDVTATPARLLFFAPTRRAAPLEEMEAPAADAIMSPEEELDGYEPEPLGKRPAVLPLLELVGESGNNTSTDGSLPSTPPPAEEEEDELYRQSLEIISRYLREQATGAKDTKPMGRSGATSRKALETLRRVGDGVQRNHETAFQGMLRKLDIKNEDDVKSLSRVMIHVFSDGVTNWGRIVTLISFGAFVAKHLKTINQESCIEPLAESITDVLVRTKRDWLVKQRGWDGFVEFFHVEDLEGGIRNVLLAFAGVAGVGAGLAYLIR
Chain of MCL1-BAK1 complex (Q16611 whole entry, further chain): as the sequence (Q16611 whole entry, further chain) above
Chain of Bcl-xL/BAK (Q07817 whole entry): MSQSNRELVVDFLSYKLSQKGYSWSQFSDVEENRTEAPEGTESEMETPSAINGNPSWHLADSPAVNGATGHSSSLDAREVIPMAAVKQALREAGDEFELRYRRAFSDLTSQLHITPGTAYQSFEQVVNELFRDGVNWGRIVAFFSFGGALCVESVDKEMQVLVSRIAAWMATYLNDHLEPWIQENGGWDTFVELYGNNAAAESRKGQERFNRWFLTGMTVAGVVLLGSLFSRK
Chain of Bcl-xL/BAK (Q16611 whole entry, further chain): as the sequence (Q16611 whole entry, further chain) above

| SMILES | EC50 [1] [nM] | IC50 (MCL1-BAK1 complex) [nM] | further results |
| --- | --- | --- | --- |
| O=C(NS(=O)(=O)CC12CC3CC(CC(F)(C3)C1)C2)c1ccc(N2CCN(Cc3ccccc3-c3ccc(Cl)cc3)CC2)cc1 | 480 |  |  |
| O=C(NS(=O)(=O)NC12CC3CC(CC(C3)C1)C2)c1ccc(N2CCN(Cc3ccccc3-c3ccc(Cl)cc3)CC2)cc1 | 2100 | > 50000 |  |
| CC(=O)NC12CC3CC(CC(CS(=O)(=O)NC(=O)c4ccc(N5CCN(Cc6ccccc6-c6ccc(Cl)cc6)CC5)cc4)(C3)C1)C2 | 230 |  |  |
| O=C(NS(=O)(=O)CC12CC3CC(C1)CC(NC(=O)C1CC1)(C3)C2)c1ccc(N2CCN(Cc3ccccc3-c3ccc(Cl)cc3)CC2)cc1 | 210 |  |  |
| O=C(NS(=O)(=O)CC12CC3CC(C1)CC(OCCN1CCOCC1)(C3)C2)c1ccc(N2CCN(Cc3ccccc3-c3ccc(Cl)cc3)CC2)cc1 | 310 |  |  |
| O=C(NS(=O)(=O)CC12CC3CC(CC(Br)(C3)C1)C2)c1ccc(N2CCN(Cc3ccccc3-c3ccc(Cl)cc3)CC2)cc1 | 670 |  |  |
| CC1(C)C2CC[C@@]1(CS(=O)(=O)NC(=O)c1ccc(N3CCN(Cc4ccccc4-c4ccc(Cl)cc4)CC3)cc1)C(=O)C2 | 1470 | > 50000 |  |
| O=C(NS(=O)(=O)CC12CC3CC(CC1C3)C2)c1ccc(N2CCN(Cc3ccccc3-c3ccc(Cl)cc3)CC2)cc1 | 2660 | > 50000 |  |
| CC1(C)C2CC[C@]1(CS(=O)(=O)NC(=O)c1ccc(N3CCN(Cc4ccccc4-c4ccc(Cl)cc4)CC3)cc1)C(=O)C2 | 1020 | > 50000 |  |
| CC12CC3CC(C1)CC(CS(=O)(=O)NC(=O)c1ccc(N4CCN(Cc5ccccc5-c5ccc(Cl)cc5)CC4)cc1)(C3)C2 | 1100 |  |  |
| O=C(NS(=O)(=O)CC12CC3CCC(CC(C3)C1)C2)c1ccc(N2CCN(Cc3ccccc3-c3ccc(Cl)cc3)CC2)cc1 | 120 | > 50000 | EC50 (Bcl-xL/BAK): 220 nM |
| CC(C)C(=O)NC12CC3CC(CC(CS(=O)(=O)NC(=O)c4ccc(N5CCN(Cc6ccccc6-c6ccc(Cl)cc6)CC5)cc4)(C3)C1)C2 | 160 |  |  |
| O=C(NS(=O)(=O)CCC12CC3CC(CC(C3)C1)C2)c1ccc(N2CCN(Cc3ccccc3-c3ccc(Cl)cc3)CC2)cc1 | 2810 | > 50000 |  |
| O=C(NS(=O)(=O)CC12CC3CC(C1)CC(c1ccccc1)(C3)C2)c1ccc(N2CCN(Cc3ccccc3-c3ccc(Cl)cc3)CC2)cc1 | 1970 |  |  |
| O=C(NS(=O)(=O)CC12CC3CC(CC(O)(C3)C1)C2)c1ccc(N2CCN(Cc3ccccc3-c3ccc(Cl)cc3)CC2)cc1 | 300 |  | Vd [2]: 1.2 L/kg; clearance [3]: 16 mL/min/kg; half-life [4]: 1.3 h; bioavailability [5]: > 100% |
| CS(=O)(=O)NC(=O)c1ccc(N2CCN(Cc3ccccc3-c3ccc(Cl)cc3)CC2)cc1 | 8620 | > 50000 |  |
| CC1(C)[C@]2(C)CC[C@@H](CS(=O)(=O)NC(=O)c3ccc(N4CCN(Cc5ccccc5-c5ccc(Cl)cc5)CC4)cc3)[C@@]1(C)C2 | 420 | > 50000 | EC50 (Bcl-xL/BAK): 580 nM |
| CCS(=O)(=O)NC(=O)c1ccc(N2CCN(Cc3ccccc3-c3ccc(Cl)cc3)CC2)cc1 | 5310 | > 50000 |  |
| O=C(NS(=O)(=O)C12CC3CC(CC(C3)C1)C2)c1ccc(N2CCN(Cc3ccccc3-c3ccc(Cl)cc3)CC2)cc1 | > 16000 | > 50000 |  |
| CC1(C)[C@@]2(C)CC[C@H](CS(=O)(=O)NC(=O)c3ccc(N4CCN(Cc5ccccc5-c5ccc(Cl)cc5)CC4)cc3)[C@]1(C)C2 | 560 | > 50000 |  |
| O=C(NS(=O)(=O)CC12CC3CC(CC(C3)C1)C2)c1ccc(N2CCN(Cc3ccccc3-c3ccc(Cl)cc3)CC2)cc1 | 670 | > 50000 | Vd [2]: 0.7 L/kg; clearance [3]: 6 mL/min/kg; Ratio EC50 [6]: 4.3; half-life [4]: 1.3 h; EC50 (Bcl-xL/BAK): 2850 nM; bioavailability [5]: 66% |
| CC(C)(C)S(=O)(=O)NC(=O)c1ccc(N2CCN(Cc3ccccc3-c3ccc(Cl)cc3)CC2)cc1 | > 16000 | > 50000 |  |
| CC(C)(C)C(=O)NC12CC3CC(CC(CS(=O)(=O)NC(=O)c4ccc(N5CCN(Cc6ccccc6-c6ccc(Cl)cc6)CC5)cc4)(C3)C1)C2 | 520 |  |  |
